The results in this text go back to ChEMBL document CHEMBL4680165, “β-Lactams with antiproliferative and antiapoptotic activity in breast and chemoresistant colon cancer cells” (Eur J Med Chem, 2020).

Experiment [1] has as its system HT-29. The experiment can be described thus: Induction of apoptosis in human HT29 cells assessed as cell apoptosis at 1 uM after 24 hrs by Annexin V-FITC and propidium iodide staining based flow cytometry. The format is functional. An outline of the steps:
(§1)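 HT-29 cells were treated at 1 µM for 24, 48 and 72 h against an untreated control. Cells were stained with Annexin V in binding buffer (HEPES pH 7.4, NaCl, CaCl2) for 30 min on ice in the dark, washed, resuspended in PI-containing buffer and read at once by flow cytometry. Quadrants: early apoptotic, late apoptotic, necrotic (Annexin V−/PI+).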

The test system of another experiment is HEK-293T. The experiment can be described thus: Antiproliferative activity against human HEK293T cells assessed as reduction in cell viability after 72 hrs by alamar blue assay. The experiment is classed as cell-based. The method in brief:
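Cells seeded at 5 x 10^3/well (MCF-7) or 1 x 10^4/well (HT-29, HEK-293T) and treated after 24 h with serial dilutions (0.001-100 µM) in 1% v/v ethanol vehicle. Alamar Blue 10% v/v added at 72 h, then 3-5 h at 37 °C in the dark; fluorescence ex 530/em 590 nm. Viability relative to vehicle; IC50 from dose-response curves; mean of three experiments in triplicate.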
For orientation: Alamar Blue is a resazurin reagent that responds to reducing activity.

Experiment [2] deals with HT-29. Put plainly: Antiangiogenic activity in human HT-29 cells assessed as increase in IL-1RA secretion at 5 uM after 24 hrs by ELISA. The format is functional, cell-based. An outline of the steps:
(§2)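 HT-29 cells at 5 x 10^4 per well, cultured 24 h and then exposed to 5 µM compound. Conditioned medium collected on ice and stored at -80 °C. Cytokines and angiogenic, vascular-injury and chemokine factors measured by multiplex panels with overnight supernatant incubation (Angiogenesis Panel 1 and Vascular Injury Panel 2 same day). Medium undiluted except 1:4 for Vascular Injury Panel 2. Secretion normalised to lysate protein by BCA.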
(ELISA stands for enzyme-linked immunosorbent assay.)

The subject of experiment [3] is HT-29. Put plainly: Antiangiogenic activity in human HT29 cells assessed as reduction in IL-1beta secretion at 5 uM after 24 hrs by ELISA. The experiment is classed as functional, cell-based. The method in brief:
as §2

Experiment [4] is described as follows: Selectivity index, ratio of IC50 for human MCF7 cells to IC50 for human HT-29 cells assessed as reduction in cell viability after 72 hrs by alamar blue assay. The experiment is classed as functional.
Experiment [5] has as its system HT-29. Put plainly: Induction of apoptosis in human HT29 cells assessed as necrotic cells at 1 uM after 48 hrs by Annexin V-FITC and propidium iodide staining based flow cytometry (reference value: 3 %). The experiment is classed as functional. The method in brief:
as §1
A general note: In flow cytometry, cells or beads pass a laser one at a time.

A further experiment deals with Tubulin (Homo sapiens) (UniProt P68371+Q9H4B7+P0DPH7+P68366+Q13509+Q71U36+P04350+Q3ZCM7+P07437+P68363+Q9BQE3+Q6PEY2+Q13885+Q9BVA1+Q9BUF5). The experiment can be described thus: Induction of microtubule depolymerization in human MCF7 cells assessed as induction of cell detachment and loss of radical distribution at 100 nM for 5 hrs by immunofluorescence staining based confocal microscopic analysis. An outline of the steps: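 MCF-7 cells were seeded at 1 × 10^5 cells/mL on chamber slides and treated at 0.01, 0.05 and 0.1 µM. Controls were vehicle (1% v/v ethanol), CA-4 (0.01 µM) and paclitaxel (1 µM). Cells were fixed and stained with anti-α-tubulin-FITC (DM1A) and Alexa Fluor 488, then counterstained with DAPI. Imaging was by confocal microscopy over three separate experiments.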

Active and inactive are the calls of the source. The calls are words filed in the database; no cut-off is given here.

One may read the IC50 as the concentration needed to halve the response being measured. On to `COc1ccc([C@H]2[C@H](O)C(=O)N2c2cc(OC)c(OC)c(OC)c2)cc1F`, for which the Activity is on record as 21% with HT-29 [1] and 11% with HT-29 [5]. Further, in the experiment on HEK-293T, the IC50 was above 50 µM. In addition, the result in the experiment on HT-29 [2] and on Tubulin (Homo sapiens) was Active. Further, the result in the experiment on HT-29 [3] was inactive. In addition, the “Ratio IC50” value in experiment [4] is reported as 7.33.
